Rows were chosen to be rich in hits. Some 1.9% of all compounds tested hit in one or more screens of this group.
Env fusion inh = HIV envelope-mediated fusion inhibition; HeLa-JRFL Env/CEM21 cell fusion, luciferase; inhibition, % at 12.3 µM; 1.1% of 360,000 active; AID 651610;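 active = mean replicate inhibition score of at least 50 and every replicate individually at or above 50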;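 note: 0% = plate neutral controls and 100% = maraviroc near 300 nM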
SR-BI HDL uptake = inhibitors of mouse SR-BI mediated HDL lipid uptake; ldlA[mSR-BI] CHO cells, DiI-HDL uptake fluorescence, 3 h; inhibition, % at 12.5 µM; 0.96% of 320,000 active; AID 488896;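 active = mean replicate inhibition of at least 70% and a set share of replicates each scoring 70 or more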;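 note: 0% = median of neutral control wells and 100% = median of positive control wells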
Rtt109 HAT inh = blocks Candida albicans Rtt109/Vps75 acetyltransferase activity | Q5AAJ8 | AID 540336 | inhibition, % at 34.9 µM | purified Rtt109/Vps75, ThioGlo CoA-SH fluorescence, 4 h | 0.16% of 330,000 active;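 active = inhibition of at least 50% in every replicate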
Target sequence (Q5AAJ8 whole entry, looked up): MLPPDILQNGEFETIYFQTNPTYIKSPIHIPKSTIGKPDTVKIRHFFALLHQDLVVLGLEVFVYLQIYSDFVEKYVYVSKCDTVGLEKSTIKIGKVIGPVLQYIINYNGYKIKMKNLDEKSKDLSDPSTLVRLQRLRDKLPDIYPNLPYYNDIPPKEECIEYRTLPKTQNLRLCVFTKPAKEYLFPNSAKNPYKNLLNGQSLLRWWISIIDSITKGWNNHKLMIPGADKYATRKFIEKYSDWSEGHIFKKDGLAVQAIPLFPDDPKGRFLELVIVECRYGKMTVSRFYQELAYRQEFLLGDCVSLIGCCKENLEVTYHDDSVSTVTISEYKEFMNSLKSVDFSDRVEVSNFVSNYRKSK
Glyco luc inh = blocks N-linked glycosylation in D54 reporter cells; D54 ERlucT glycosylation luciferase reporter, 24 h; percent of 100 nM tunicamycin response; reporter increase, % at 12.5 µM; 0.23% of 360,000 active;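 active = mean luciferase reporter signal, scaled so untreated is 0 and the glycosylation-blocking control 100, at or above a set limit in every replicate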;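 note: luciferase carries N-glycosylation sites so blocking glycosylation raises the light; 0% = median of neutral control wells and 100% = median of 100 nM tunicamycin wells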
SR-BI uptake up = activators of SR-BI mediated HDL lipid uptake. CHO ldlA[mSR-BI] cells, DiI-HDL uptake fluorescence, 3 h; 100 = double the neutral-control signal. activation, % at 12.5 µM. 0.096% of 320,000 active;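 active = mean replicate activation of at least 60% and every replicate at or above 60%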;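 note: 0% = median plate neutral-control signal and 100% = twice that signal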
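Test system: SR-BI-overexpressing, LDLR-lacking CHO cells; Also added: labelled HDL, 10 µg/mL; Measured by: bottom-read cell fluorescence after medium removal, ex 550/em 595 nm; Timing: 3 h uptake period with compound, 37 °C; Buffer or medium: F12, 0.5% BSA, 25 mM HEPES; Doses: single compound concentration, delivered by pin transfer.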
PglD inh = PglD (C. jejuni) enzyme inhibition; purified PglD enzyme, DTNB colorimetric CoA detection; 0.098% of 360,000 active; inhibition, % at 12.5 µM; in the data active = inhibition above about 16%, passing the limit was not always enough
The depositor's hits bear a star; / = no result given; [ ] = remark or other dose.

SMILES | Env fusion inh | SR-BI HDL uptake | Rtt109 HAT inh | Glyco luc inh | SR-BI uptake up | PglD inh
Cc1c(CCOC(=O)C23CC4(C)CC(C)(CC(C)(C4)C2)C3)sc[n+]1CC(=O)c1ccccc1 | 61.8* | -52.0 | -6.1 | -14.0 | 52.0 | /
O=C(Nc1ccc(-c2cn3c(n2)SCC3)cc1)c1ccc2ccccc2n1 | 13.9 | 55.2 | -4.4 | -4.5 | -55.2 | /
Nc1ncnc2c1ncn2[C@@H]1O[C@H](CO)[C@@H](O)[C@H]1O | 31.7 | -3.7 | 1.1 | 1.3 | 3.7 | -2.8
CCCCNC(=O)N(O)C1N(/N=C/c2ccccc2F)C(=S)SC1(C)C (stereo not given) | 81.4* | 15.9 | 1.7 | 0.8 | -15.9 | -1.0
CS(=O)(=O)N1CCC2CC1c1cc(-c3ccccc3)ccc12 (stereo not given) | 5.3 | 3.9 | -6.1 | 0.8 | -3.9 | -3.3
CCCN1C[C@@H](C)[C@H](OC)CN(C)C(=O)c2ccc(NC(=O)Nc3ccccc3F)cc2OC[C@@H]1C | / | / | / | / | / | 1.2
O=C(Nc1nc(-c2ccccc2)cs1)c1ccccc1NS(=O)(=O)c1ccc(F)cc1 | 64.3* | 49.9 | 10.2 | -5.5 | -49.9 | /
C[C@H](CO)N1C[C@H](C)[C@H](CN(C)S(=O)(=O)c2ccc(Cl)cc2)OCc2ccccc2-c2c(n(C)c3ccccc23)C1=O | 81.7* | / | / | -4.0 | / | -2.5
CO[C@H](CN(C)S(=O)(=O)c1ccc(Cl)cc1)[C@H](C)CN([C@@H](C)CO)S(=O)(=O)c1cccc(Cl)c1 | 60.7*[16.7 µM] | / | / | / | / | -0.2
NC(Cc1ccc(Cl)cc1)c1csc(NC(=O)Nc2ccccc2)n1 (stereo not given) | 60.8* | / | / | -3.7 | / | -1.4
O=C(Nc1ccccc1)Nc1cc(OCC(F)(F)F)cc(OCC(F)(F)F)c1 | 62.1* | 92.4* | -3.7 | -13.8 | -92.4 | /
C[C@@H]1CN([C@H](C)CO)C(=O)c2cccc(NC(=O)c3cnccn3)c2O[C@H]1CN(C)CC1CCCCC1 | 24.9[16.7 µM] | / | / | / | / | -3.8
COc1ccc(-c2csc(Nc3ccc(Oc4ccccc4)cc3)n2)cc1 | 77.2* | / | / | -3.3 | / | -1.6
Fc1ccc(NC(=S)NNc2ncc(C(F)(F)F)cc2Cl)c(F)c1 | 69.6* | 17.7 | -1.1 | -1.6 | -17.7 | /
O=C(NNC(=O)c1ccccc1OCc1ccc(F)cc1)c1ccccc1O | 22.2 | 124.6* | -0.2 | -10.2 | -124.6 | 1.0
O=C1C(Cl)=C(N2CCCCCC2)C(=O)N1c1ccc(Br)cc1 | -5.5 | 33.8 | -1.9 | -1.8 | -33.8 | 3.9
COc1ccccc1NS(=O)(=O)c1cccc(NC(=O)Nc2cccc(Cl)c2)c1 | 45.3* | 10.3 | 1.0 | -5.9 | -10.3 | /
O=C(O)CCS(=O)(=O)c1cccc2cccnc12 | / | -13.7 | / | 2.5 | 13.7 | /
C[C@@H]1CN([C@@H](C)CO)C(=O)c2cc(NC(=O)c3ccncc3)ccc2O[C@@H](C)CCCCO[C@H]1CN(C)S(C)(=O)=O | 5.3[16.7 µM] | / | / | / | / | -3.1
CC(=O)c1cccc(NC(=S)NCc2ccccc2)c1 | -19.3 | 3.9 | 7.4 | -0.2 | -3.9 | 0.6
CC1(Cc2ccccc2OC(F)(F)F)C(=O)Nc2cc(-c3ccccc3Cl)ccc21 (stereo not given) | 55.6* | / | / | -1.6 | / | 1.8
COc1cccc(CNC(=O)Cc2csc(NC(=O)Nc3ccccc3OC)n2)c1 | -2.5 | 77.5* | 12.3 | 1.0 | -77.6 | 6.5
C/C(CC(=O)NCc1ccccc1)=N\NC(N)=S | -13.8 | 48.4 | -2.9 | 0.1 | -48.4 | /
C[C@H]1CN([C@@H](C)CO)C(=O)c2c(c3ccccc3n2C)-c2ccccc2CO[C@H]1CN(C)C(=O)CCC(F)(F)F | 63.5*[16.7 µM] | / | / | / | / | 2.8
Cc1ccc(-c2cnc3c(c2)C(=O)N([C@@H](C)CO)C[C@H](C)[C@@H](CN(C)S(C)(=O)=O)O3)cc1 | -1.0[16.7 µM] | / | / | / | / | -5.1
SMILES | Env fusion inh | SR-BI HDL uptake | Rtt109 HAT inh | Glyco luc inh | SR-BI uptake up | PglD inh
COc1ccc(NC(=O)N(C)C[C@H]2OCCCC[C@@H](C)Oc3ccc(NC(=O)Nc4ccc5c(c4)OCO5)cc3C(=O)N([C@@H](C)CO)C[C@H]2C)cc1 | -20.9[16.7 µM] | / | / | / | / | 0.6
O=C1C(Cl)=C(N2CCOCC2)C(=O)N1c1cccc(Cl)c1 | -86.8 | -3.8 | -1.7 | -0.9 | 3.8 | 4.5
O=C(c1cc(COc2ccc3ncccc3c2)on1)N1CCC[C@H]1CO | 58.7* | -4.6 | 5.7 | / | 4.6 | -5.1
O=C(NCc1ccccc1)c1ccc(C(=O)NCc2ccccc2)cc1 | 81.9* | -4.4 | -0.1 | -2.9 | 4.4 | /
CC(=O)c1cccc(NC(=O)Nc2cnn(Cc3ccc(Cl)cc3Cl)c2)c1 | 64.3* | 6.5 | -5.3 | -1.1 | -6.5 | 2.0
COc1cccc(S(=O)(=O)Nc2ccc3c(c2)C(=O)N(C)C[C@H](OC)[C@@H](C)CN[C@@H](C)CO3)c1 | 17.0[16.7 µM] | / | / | / | / | 3.4
C=CCNc1nc(-c2cccc(OC)c2O)nc2ccccc12 | -52.6 | 75.9* | -4.4 | 5.3 | -75.9 | 0.0
Cn1cnc(S(=O)(=O)N[C@@H]2CC[C@H](CC(=O)Nc3ccccc3)O[C@@H]2CO)c1 | -4.0[16.7 µM] | / | / | / | / | 9.1
Cc1ccc(S(=O)(=O)N(C)Cc2ccc(C(=O)N/N=C/c3ccc(OC(F)F)cc3OC(F)F)cc2)cc1 | 66.2* | 68.5 | -7.4 | -3.3 | -68.5 | -3.2
COc1ccc(-c2csc(Nc3cccc(C)n3)n2)cc1 | -231.6 | 44.2 | -2.9 | -8.7 | -44.2 | 1.6
CC(C)[C@H](CN(N=O)[C@@H](Cc1ccccc1)CN(C)N=O)N(CCc1ccccc1)N=O | 67.6* | 3.8 | -7.6 | -4.1 | -3.8 | 3.2
CO[C@H]1CN(C)C(=O)c2cc(NC(C)=O)ccc2OC[C@@H](C)N(Cc2cccnc2)C[C@H]1C | -10.4[16.7 µM] | / | / | / | / | 7.3
Cc1ccc(OCC(=O)Nc2c[nH]c(=O)[nH]c2=O)cc1C | -46.9 | -11.2 | -15.8 | 0.1 | 11.2 | /
CCc1csc(N2[C@H](C#N)[C@H](c3ccc(-c4ccc(F)cc4)cc3)[C@@H]2CO)n1 | 16.3[16.7 µM] | / | / | / | / | -3.3
CCn1c(Cn2nnc(-c3ccccc3)n2)nnc1SCC(=O)Nc1cccc(C)c1C | / | 75.8* | 11.7 | 1.3 | -75.8 | -2.1
CC[C@@]1(C(=O)OC)N[C@H](CN(C)C(=O)Nc2ccc(C)cc2)[C@@H]2C(=O)N(Cc3ccccc3)C(=O)[C@@H]21 | 66.3* | 11.1 | -4.9 | 6.1 | -11.1 | -1.2
Cc1noc(C)c1NC(=O)N(C)C[C@H]1OCCCC[C@@H](C)Oc2ccc(NS(=O)(=O)c3ccccc3)cc2C(=O)N([C@@H](C)CO)C[C@@H]1C | 5.2[16.7 µM] | / | / | / | / | -2.8
Cc1ccc(-n2c(SCC(=O)N/N=C/c3c(C)nn(-c4ccccc4)c3C)nc3ccccc3c2=O)cc1 | 9.7 | 49.3 | 4.3 | -8.8 | -49.3 | /
